Experimental data: ChEMBL document CHEMBL3751671, “Synthesis and biological activity of diisothiocyanate-derived mercapturic acids” (Bioorg Med Chem Lett, 2016); call rule not given here
pIC50: −log10 of the molar value.

Legend:
[1] = system: LoVo; test: Antiproliferative activity against human LoVo cells assessed as reduction in cell viability after 72 hrs by SRB assay; format: functional, cell-based; settings: for pIC50: Homo sapiens, LoVo, 72 h, read-out: IC50
Outline: (§1)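 Human colon adenocarcinoma LoVo cells and their doxorubicin-resistant subline LoVo/DX. Growth was read by sulforhodamine B (SRB) staining. IC50 values are means ± SD from at least three experiments, each in triplicate.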

[2] = Antiproliferative activity against human LoVo/DX cells assessed as reduction in cell viability after 72 hrs by SRB assay; format: functional, cell-based; outline: as §1
[3] = Potency index, ratio of IC50 for doxorubicin to IC50 for test compound against human LoVo/DX cells assessed as reduction in cell viability after 72 hrs by SRB assay; format: functional
[4] = molecular target: Histone deacetylase; test: Inhibition of HDAC in human LoVo/DX cells using Boc-Lys(Ac)-AMC as substrate assessed as release of AMC pre-incubated for 15 mins followed by substrate addition measured after 3 hrs by indirect spectrofluorometric assay; format: cell-based
Outline: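 Crude enzyme was LoVo/DX cell lysate. HDAC activity was read by an indirect spectrofluorometric assay, and IC50 was determined on the lysate.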

[5] = system: BALB/3T3; test: Cytotoxicity against mouse BALB/3T3 cells after 72 hrs by SRB assay; format: cell-based; settings: BALB/3T3, 72 h
[6] = system: Mus musculus; test: Toxicity in Balb/c mouse assessed as changes in body weight at 900 umol/kg; format: organism-based; settings: in vivo
Outline: (§2)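 Preliminary in vivo toxicity study in Balb/c mice given high doses (900 µmol/kg b.w.). Toxicity was judged from body weight changes, blood morphology and blood biochemical analysis.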

[7] = system: Mus musculus; test: Toxicity in Balb/c mouse assessed as changes in blood morphology at 900 umol/kg; format: organism-based; settings: in vivo; outline: as §2
[8] = system: Mus musculus; test: Toxicity in Balb/c mouse assessed as changes in blood biochemical parameters at 900 umol/kg; format: organism-based; settings: in vivo; outline: as §2
[9] = system: LoVo; test: Selectivity index, ratio of IC50 for mouse BALB/3T3 cells to IC50 for human LoVo cells; format: functional
[10] = Selectivity index, ratio of IC50 for mouse BALB/3T3 cells to IC50 for human LoVo/DX cells; format: functional
[11] = system: LoVo; test: Selectivity index, ratio of IC50 for human LoVo/DX cells to IC50 for human LoVo cells; format: functional

pIC50 [1] | IC50 [4] [µM] | Compound | pIC50 [2] | pIC50 [5] | also measured
4.44 | 3200 | CCCCCNC(=S)SC[C@H](NC(C)=O)C(=O)O | 4.37 | 4.31 | –
5.69 | 2330 | CC(=O)N[C@@H](CSC(=S)NCCCCNC(=S)SC[C@H](NC(C)=O)C(=O)O)C(=O)O | 5.32 | 5.26 | Activity [6]: Non-toxic; Activity [7]: Non-toxic; Activity [8]: Non-toxic
5.43 | 2940 | COc1ccc(CNC(=S)SC[C@H](NC(C)=O)C(=O)O)cc1 | 5.38 | 5.16 | –
5.15 | 2190 | CC(=O)N[C@@H](CSC(=S)NCCCC(C)CNC(=S)SC[C@H](NC(C)=O)C(=O)O)C(=O)O (some centres not stated) | 5.18 | 5.10 | –
4.63 | 290 | CC(=O)N[C@@H](CSC(=S)Nc1ccc(NC(=S)SC[C@H](NC(C)=O)C(=O)O)cc1)C(=O)O | 4.71 | 4.10 | Ratio IC50 [9]: 3; Ratio IC50 [10]: 3
5.37 | 5960 | CC(=O)N[C@@H](CSC(=S)NCCCNC(=S)SC[C@H](NC(C)=O)C(=O)O)C(=O)O | 5.02 | 5.06 | –
4.90 | 3450 | CC(=O)N[C@@H](CSC(=S)NCCc1ccccc1)C(=O)O | 5.11 | 4.60 | –
< 4.60 | 970 | CC(=O)N[C@@H](CSC(=S)Nc1cccc(NC(=S)SC[C@H](NC(C)=O)C(=O)O)c1)C(=O)O | < 4.60 | < 4.00 | –
4.93 | 3440 | CC(=O)N[C@@H](CSC(=S)NCc1ccccc1)C(=O)O | 4.77 | 4.63 | –
3.82 | – | CCCNC(=S)SC[C@H](NC(C)=O)C(=O)O | 3.95 | 3.65 | –
4.69 | 450 | CC(=O)N[C@@H](CSC(=S)Nc1ccc(C)c(NC(=S)SC[C@H](NC(C)=O)C(=O)O)c1)C(=O)O | 4.65 | 4.26 | Ratio IC50 [9]: 3; Ratio IC50 [10]: 3
3.89 | 3460 | CCCCNC(=S)SC[C@H](NC(C)=O)C(=O)O | 3.87 | 3.69 | –
5.43 | – | COc1ccc(CN=C=S)cc1 | 5.41 | – | –

The next lines start with the compound.

Compound | pIC50 [1] | IC50 [4] [µM] | pIC50 [2] | pIC50 [5] | also measured
S=C=NCCCCN=C=S | 5.73 | – | 5.63 | – | Ratio IC50 [3]: 3
S=C=NCCCN=C=S | 5.74 | – | 5.61 | – | –
CC(=O)N[C@@H](CSC(=S)NCCCOCCOCCOCCCNC(=S)SC[C@H](NC(C)=O)C(=O)O)C(=O)O | 5.59 | 4260 | 5.10 | 5.15 | –
CC(=O)N[C@@H](CSC(=S)NC1CCCCC1NC(=S)SC[C@H](NC(C)=O)C(=O)O)C(=O)O (some centres not stated) | – | 1660 | 3.32 | 4.12 | IC50 ([1]; lovo): Not Active
Cc1ccc(N=C=S)cc1N=C=S | 4.45 | – | 4.32 | – | –
CC(=O)N[C@@H](CSC(=S)NCC1CCCC(CNC(=S)SC[C@H](NC(C)=O)C(=O)O)C1)C(=O)O (some centres not stated) | 4.93 | 2680 | 4.89 | 5.23 | Ratio IC50 [10]: 0.5
S=C=Nc1cccc(N=C=S)c1 | 4.33 | – | 4.25 | – | –
CC(=O)N[C@@H](CSC(=S)NCCOCCOCCNC(=S)SC[C@H](NC(C)=O)C(=O)O)C(=O)O | 5.34 | 4370 | 4.85 | 5.16 | Ratio IC50 [10]: 0.5
CC(=O)N[C@@H](CSC(=S)N[C@H]1CC[C@H](NC(=S)SC[C@H](NC(C)=O)C(=O)O)CC1)C(=O)O | 5.28 | 3740 | 5.46 | 5.14 | –
CCCCCN=C=S [1-ISOTHIOCYANATOPENTANE] | 4.05 | – | 4.12 | – | –
CC(=O)N[C@@H](CS)C(=O)O [ACETYLCYSTEINE] | – | 3160 | – | – | –
S=C=NCc1ccccc1 [BENZYL ISOTHIOCYANATE] | 4.84 | – | 4.70 | – | –
S=C=Nc1ccc(N=C=S)cc1 [BITOSCANATE] | 5.03 | – | 4.94 | – | –
CCCCN=C=S [BUTYL ISOTHIOCYANATE] | 3.53 | – | 3.58 | – | –
COc1cccc2c1C(=O)c1c(O)c3c(c(O)c1C2=O)C[C@@](O)(C(=O)CO)C[C@@H]3O[C@H]1C[C@H](N)[C@H](O)[C@H](C)O1 [DOXORUBICIN] | – | – | 5.14 | 6.96 | Ratio IC50 [11]: 48
S=C=NCCc1ccccc1 [PHENETHYLISOTHIOCYANATE] | – | – | 5.01 | – | –
CCCN=C=S [PROPYL ISOTHIOCYANATE] | 3.74 | – | 3.75 | – | –
